To fix the notation:
B1: tRNA (parent)
chain: GUUCCGUUGGCGUAAUGGUAACGCGUCUCCCUCCUAAGGAGAAGACUGCGGGUUCGAGUCCCGUACGGAACG

The source of these data is the RNAGym collection of RNA variant scans (doi:10.1126/science.aae0568).

Fewer inactive variants are shown than the library holds. Bounds are passed on as bounds.

The variants in this data set derive from B1. The data set can be described thus: yeast fitness relative to wild type (ratio to wild type); higher = fitter; tRNA-Arg(CCU), competitive growth, 37 C, YPD. The method, boiled down: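 The tRNA-Arg(CCU) gene variants were made by chemical synthesis with a 3% per-site mutation rate at 69 sites and inserted at the native genomic locus of Saccharomyces cerevisiae. After pooling, the strains were competed in YPD at 37°C for 24 hours in six parallel replicates. Gene amplicons from the start population and each end population were read by 100-nucleotide paired-end sequencing, and Darwinian fitness relative to wild type was taken from genotype frequency changes. Genotypes needed ≥ 100 starting reads, and estimates < 0.5 were set to 0.5.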
Consider GUUCCGUUGGCGGAAUGGUAACGCGUCUCCCAACUAAGGAGAAGACUGCGGGUUCGAGUCCCGUACGGAACG [U13G U32A C33A], for which the yeast fitness was at most 0.5.
Consider GUUCCGUUGGCGCAAUGGUAACGCGUCUCCCUCCUAAGGAGAAGACUGCGGGUUCGAGACCCGUACGGAACG [U13C U59A], for which the yeast fitness turned out to be 0.768.
For GUUCCGUUGGCGCAAUGGUAACGCGUCUCCCUCCUAAGGAGAAGACUGCGGGUUCGAGCCCCGUACGGAACG [U13C U59C] the value was 0.858; for GUUCCGUUGGCGGAAUGGUAACGCGUCUCCCUCCUAAGGAGCAGACUGCGGGUUCGAGUCCCGUACGGAACG [U13G A42C], 1; for GUUCCGUUGGCGGAAUGGUAACGCGUCUCCCUCCUAAGGAGAAGAGUGCGGGUUCGAGUCCCGUACGGAACG [U13G C46G], 1.12.
With GUUCCGUUGGCGGAAUGGCAACGCGUCUCCCUCCUAAGGAGAAGACUGCGGGUUCGAGUCUCGUACGGAACG [U13G U19C C61U], the yeast fitness was at most 0.5.
For the variant GUUCCGUUGGCGUCAUGGUUACGCGUCUCCUUCCUAACGAGAAGACUGCGGGUUCGAGACCCGUACGGAACG [A14C A20U C31U G38C U59A], the yeast fitness was at most 0.5.
GUUCCGUUGGCGGAAUGGUAACGCGUCUCCCUCCUAAGGAGAAGACUGCGGGUUCGAGUCCCGUACGGUACG [U13G A69U]: the yeast fitness was determined as 0.931.
With GUUCCGUUGGCGCAAGGGUAACGCGUCUCCCUCCUAAGGAGAAGACUGGGGGUUCGAGUCCCGUACGGAACG [U13C U16G C49G], the yeast fitness was 0.617.
In the case of GUUCCGUUGGCGUCAUGGUACCGUGUCUCCCUCCUUAGGAGAUGACUGCGGGUUUGAGUCCCGUACGGAACG [A14C A21C C24U A36U A43U C55U], the yeast fitness is at most 0.5.
For GUUCCGUUGGCGCAAUGGUAACGCGUCUCCCUCCUAAGGAGAAGACCGCGGGUUCGAGUCCUGUAUGGAACG [U13C U47C C62U C66U] the value was at most 0.5; for GUUCCGUUGGCGGAAUGGUAAUGCAUCUCCCUCCUAAGGAGAAGACUGCGGGUUCGAGUCCCGUACGGAACG [U13G C22U G25A], 1.01.
Regarding GUUCCGUUGGCGCAAUGGUAACGCGUCUCCCUCCUAAGGAGAAGACUGCGGGUUCGAGUCCCGUACGCAACG [U13C G68C], the yeast fitness was 0.877.
Regarding GUUCCGUUGGCGUCAUGGUACCGCGUCUCCCUCCUAAGGAGAAGAAUGUGGGUUCGAGUCCCGUACGGAACG [A14C A21C C46A C49U], the yeast fitness is at most 0.5.
Turning to GUUCCGUUGGCGGAAUGGUAACGCGUAUCACUCCUAAGGAGAAGACUGCGGGUUCGAGUCCCCUACGGAACG [U13G C27A C30A G63C], the yeast fitness is 0.537.
Take GUUCCGUUGGCGGAAUGGUAACGCGUCUCUCUCCUAAGGAGAAGACUGCGGGUUAGAGUCCCGUACGGAACG [U13G C30U C55A]: the yeast fitness was at most 0.5.
For the variant GUUCCGUUGGCGCAAUGGUAACGCCUCGCCCUCCUAAGGAGAAGACUGCGGGUUCGAAUGCCGUACGGAACG [U13C G25C U28G G58A C60G], the yeast fitness came out at 0.622.
With GUUCCGUUGGCGUCUUGGUAACGCGUCUCUCUCGUAAGGAGAGGACUCUGGGUUCGAGUCUCGUACGGAACG [A14C A15U C30U C34G A43G G48C C49U C61U], the yeast fitness is at most 0.5.
For GUUCCGUUGGCGGAAUCGUAACGCGUCUCCUUCCUAAGGAGAAGACUGCGGGUUCGAGUCCCGUACGGAACG [U13G G17C C31U], the yeast fitness was at most 0.5.
As to GUUCCGUUGGCGGUAAUGUAACGCGUCUCCCUCCUAAGGAGAAGACUGCGGGUUCGAGUCCCGUACGGAACG [U13G A14U U16A G17U], the yeast fitness was at most 0.5.
GUUCCGUUGGCGCAAUGGUAACGCGUCUCCCUCCUAAGGAGAAGACCGCGGGUUCGAGUCCCGGACGCAACG [U13C U47C U64G G68C]: the yeast fitness was at most 0.5.
In the case of GUUCCGUUGGCGUCAUGGUGACGCGUCUCCCUCCUAAGGAGCAGACUCCGGGUUCGAGUCCCGUACGGAACG [A14C A20G A42C G48C], the yeast fitness is at most 0.5.
For GUUCCGUUGGCGGAAUGGUAACGCGUCUCCCUCCUAAGGAGAAGACUGCGGGUUCGAGUCCCGUACGGAACG [U13G] the value was 1.03.
For GUUCCGUUGGCGGAAUGGUAACGCGCCUCCCUCCUAAGGAGAAGACUGGGGGUUCGAGUCCCGUACGGAACG [U13G U26C C49G], the yeast fitness was at most 0.5.
As to GUUCCGUUGGCGUCUUGGUAACGCGUCUCCCUCGUAAGGAGAAGACUGCAGGUUCGAGUCCCGUACGGAACG [A14C A15U C34G G50A], the yeast fitness is at most 0.5.
With GUUCCGUUGGCGGAAUGGUAACGCGUCUCCCUCCUAAGGAUAAGACUGCGGGUUCGAGUCCCGUAGGGAACG [U13G G41U C66G], the yeast fitness was at most 0.5.
For GUUCCGUUGGCGCAAUGGUAACCCGUCUCGCUCCUAAGGAGAAGACUGCGGGUUCGAGUCCCGUCCGGAACG [U13C G23C C30G A65C] the value was at most 0.5; for GUUCCGUUGGCGUCAUGGUGACGCGUCUCCCUCCUAAGGAGAAGACUGCGGGUUCGAGUCCCGUACGGAACG [A14C A20G], 0.647.
On to GUUCCGUUGGCGGAAUGGUAACGCGUCUCCCUCCGAAGGGGAAGACUGCGGGUUCGACUCCCGUUCGGAACG [U13G U35G A40G G58C A65U], for which the yeast fitness was at most 0.5.
For GUUCCGUUGGCGGAAUGGUAACGCGUCUCCCUCCUAAGGACAAGACUGCGGGUUCGAGUCCCGUACGGAACG [U13G G41C] the value was 0.782; for GUUCCGUUGGCGGAAGGGUAACGCGUCUCCGUCCUAAGGAGAAGACUGUGGGUUCGGGUCCCGUACGGAACG [U13G U16G C31G C49U A57G], at most 0.5; for GUUCCGUUGGCGGAAUGCUAACGCGUCUCUCUGCUAAGGAGAAGACUGCGGGUUCGAGUCCCGUCCGGAGCG [U13G G18C C30U C33G A65C A70G], at most 0.5.
With GUUCCGUUGGCGGAAUGGUAACGCGUCUCCCUCCUAAGGACAAGACUGCGAGUUCGAGUCCCGUACGGAACG [U13G G41C G51A], the yeast fitness was found to be 0.564.
On to GUUCCGUUGGCGUCAUGGUGACGCGUCUCCCUCCUAAGGAGAAGCCUGCGGGUUCGCGUCCCGUACGGAACG [A14C A20G A45C A57C], for which the yeast fitness is at most 0.5.
For GUUCCGUUGGCGGAAUGGUAACGCGUCUUCCUUCUAAGGAGAAGACUGCGGGUUCGAGUCCCAUACGGAACG [U13G C29U C33U G63A] the value was at most 0.5; for GUUCCGUUGGCGCAAUAGUAACGCGUCUCCCUCCUAAGGAGAAGACCGCGGGUUCGAGUCCCGUGCGGAACG [U13C G17A U47C A65G], at most 0.5; for GUUCCGUUGGCGUCCCGGUAACGCGUUUACCUCGUAAGGAGAAGACUGCCGGUUCGAGUCCCGUACGGAACG [A14C A15C U16C C27U C29A C34G G50C], at most 0.5.
